From ChEMBL document CHEMBL1126990, “Design and synthesis of 18F-labeled neurotoxic analogs of MPTP” (J Med Chem, 1993)

Columns and labels:
Rattus norvegicus = organism: Rattus norvegicus; assay: Maximal rate (Vmax) for oxidation by rat liver MAO (results are means of number of separate experiments, n=4) (*p<0.01); type: ADME
In short: (§1)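 Rat liver MAO (crude P2 mitochondrial fraction from adult male Wistar rats, in pH 7.4 phosphate buffer) incubated with substrate at 30 μM to 5 mM; colorimetric detection of H2O2 formed. Blanks contained 0.1 mM pargyline. Vmax and Km from linear regression of Lineweaver-Burk plots; means ± SE of n separate experiments; ANOVA with post-hoc Scheffe test.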

Mus musculus [1] = organism: Mus musculus; assay: Biodistribution of [18F]-radiolabeled compound in the mouse heart after 30 minutes (average uptake in (%injected dose)/(% body weight); type: ADME, organism-based; conditions: in vivo, 0.5 h
In short: (§2)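 Adult male C57 Black mice (about 20 g), anesthetized with 1 mg sodium pentobarbital ip, given 0.1 mL (~0.05 mCi) tracer via tail vein. Killed by cervical dislocation at set times (5–90 min). Organs sampled, counted, weighed. Injected dose measured against weighed standards, minus residual tail activity. %id/g multiplied by body weight gives normalized uptake. Mean ± SD, N = 3 (N = 2 at 5 min).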

Mus musculus [2] = organism: Mus musculus; assay: Biodistribution of [18F]-radiolabeled compound in the mouse heart after 5 minutes (average uptake in (%injected dose)/(% body weight); type: ADME, organism-based; conditions: in vivo; in short: as §2
Mus musculus [3] = organism: Mus musculus; assay: Biodistribution of [18F]-radiolabeled compound in the mouse heart after 60 minutes (average uptake in (%injected dose)/(% body weight); type: ADME, organism-based; conditions: in vivo, 1 h; in short: as §2
Mus musculus [4] = organism: Mus musculus; assay: Biodistribution of [18F]-radiolabeled compound in the mouse heart after 90 minutes (average uptake in (%injected dose)/(% body weight); type: ADME, organism-based; conditions: in vivo, 1.5 h; in short: as §2
Mus musculus [5] = organism: Mus musculus; assay: Biodistribution of [18F]-radiolabeled compound in the mouse intestine after 15 minutes (average uptake in (%injected dose)/(% body weight); type: ADME, organism-based; conditions: in vivo, 0.25 h; in short: as §2
Mus musculus [6] = organism: Mus musculus; assay: Biodistribution of [18F]-radiolabeled compound in the mouse intestine after 30 min (average uptake in (%injected dose)/(% body weight); type: ADME, organism-based; conditions: in vivo, 0.5 h; in short: as §2
Mus musculus [7] = organism: Mus musculus; assay: Biodistribution of [18F]-radiolabeled compound in the mouse intestine after 5 minutes (average uptake in (%injected dose)/(% body weight); type: ADME, organism-based; conditions: in vivo; in short: as §2
[8] = separate experiments, n=4); type: ADME; in short: as §1
Mus musculus [9] = organism: Mus musculus; assay: Biodistribution of [18F]-radiolabeled compound in the mouse intestine after 60 minutes (average uptake in (%injected dose)/(% body weight); type: ADME, organism-based; conditions: in vivo, 1 h; in short: as §2
Mus musculus [10] = organism: Mus musculus; assay: Biodistribution of [18F]-radiolabeled compound in the mouse intestine after 90 minutes (average uptake in (%injected dose)/(% body weight); type: ADME, organism-based; conditions: in vivo, 1.5 h; in short: as §2
Mus musculus [11] = organism: Mus musculus; assay: Biodistribution of [18F]-radiolabeled compound in the mouse kidney after 15 minutes (average uptake in (%injected dose)/(% body weight); type: ADME, organism-based; conditions: in vivo, 0.25 h; in short: as §2
Mus musculus [12] = organism: Mus musculus; assay: Biodistribution of [18F]-radiolabeled compound in the mouse kidney after 30 minutes (average uptake in (%injected dose)/(% body weight); type: ADME, organism-based; conditions: in vivo, 0.5 h; in short: as §2
Mus musculus [13] = organism: Mus musculus; assay: Biodistribution of [18F]-radiolabeled compound in the mouse kidney after 5 minutes (average uptake in (%injected dose)/(% body weight); type: ADME, organism-based; conditions: in vivo; in short: as §2
Mus musculus [14] = organism: Mus musculus; assay: Biodistribution of [18F]-radiolabeled compound in the mouse kidney after 60 minutes (average uptake in (%injected dose)/(% body weight); type: ADME, organism-based; conditions: in vivo, 1 h; in short: as §2
Mus musculus [15] = organism: Mus musculus; assay: Biodistribution of [18F]-radiolabeled compound in the mouse kidney after 90 minutes (average uptake in (%injected dose)/(% body weight); type: ADME, organism-based; conditions: in vivo, 1.5 h; in short: as §2
Mus musculus [16] = organism: Mus musculus; assay: Biodistribution of [18F]-radiolabeled compound in the mouse liver after 15 minutes (average uptake in (%injected dose)/(% body weight); type: ADME, organism-based; conditions: in vivo, 0.25 h; in short: as §2
Mus musculus [17] = organism: Mus musculus; assay: Biodistribution of [18F]-radiolabeled compound in the mouse liver after 30 minutes (average uptake in (%injected dose)/(% body weight); type: ADME, organism-based; conditions: in vivo, 0.5 h; in short: as §2
Mus musculus [18] = organism: Mus musculus; assay: Biodistribution of [18F]-radiolabeled compound in the mouse liver after 5 minutes (average uptake in (%injected dose)/(% body weight); type: ADME, organism-based; conditions: in vivo; in short: as §2
Mus musculus [19] = organism: Mus musculus; assay: Biodistribution of [18F]-radiolabeled compound in the mouse liver after 60 minutes (average uptake in (%injected dose)/(% body weight); type: ADME, organism-based; conditions: in vivo, 1 h; in short: as §2
Mus musculus [20] = organism: Mus musculus; assay: Biodistribution of [18F]-radiolabeled compound in the mouse liver after 90 minutes (average uptake in (%injected dose)/(% body weight); type: ADME, organism-based; conditions: in vivo, 1.5 h; in short: as §2
Mus musculus [21] = organism: Mus musculus; assay: Biodistribution of [18F]-radiolabeled compound in the mouse lung after 15 minutes (average uptake in (%injected dose)/(% body weight); type: ADME, organism-based; conditions: in vivo, 0.25 h; in short: as §2
Mus musculus [22] = organism: Mus musculus; assay: Biodistribution of [18F]-radiolabeled compound in the mouse blood after 15 minutes (average uptake in (%injected dose)/(% body weight); type: ADME, organism-based; conditions: in vivo, 0.25 h; in short: as §2
Mus musculus [23] = organism: Mus musculus; assay: Biodistribution of [18F]-radiolabeled compound in the mouse blood after 30 minutes (average uptake in (%injected dose)/(% body weight); type: ADME, organism-based; conditions: in vivo, 0.5 h; in short: as §2
Mus musculus [24] = organism: Mus musculus; assay: Biodistribution of [18F]-radiolabeled compound in the mouse blood after 5 minutes (average uptake in (%injected dose)/(% body weight); type: ADME, organism-based; conditions: in vivo; in short: as §2
Mus musculus [25] = organism: Mus musculus; assay: Biodistribution of [18F]-radiolabeled compound in the mouse blood after 60 minutes (average uptake in (%injected dose)/(% body weight); type: ADME, organism-based; conditions: in vivo, 1 h; in short: as §2

CN1CC=C(c2ccccc2CF)CC1
Vmax (Rattus norvegicus): 609 nM hr-1 (mg of protein)-1 | Time (Mus musculus [1]): 2.03 min | Time (Mus musculus [2]): 2.54 min | Time (Mus musculus [3]): 1.88 min | Time (Mus musculus [4]): 1.84 min | Time (Mus musculus [5]): 1.99 min | Time (Mus musculus [6]): 1.06 min | Time (Mus musculus [7]): 1.36 min | Km [8]: 159 µM | Time (Mus musculus [9]): 0.88 min | Time (Mus musculus [10]): 2.32 min | Time (Mus musculus [11]): 2.64 min | Time (Mus musculus [12]): 1.36 min | Time (Mus musculus [13]): 4.04 min | Time (Mus musculus [14]): 0.94 min | Time (Mus musculus [15]): 0.72 min | Time (Mus musculus [16]): 2.33 min | Time (Mus musculus [17]): 1.36 min | Time (Mus musculus [18]): 2.3 min | Time (Mus musculus [19]): 0.72 min | Time (Mus musculus [20]): 0.778 min | Time (Mus musculus [21]): 3.83 min | Time (Mus musculus [22]): 0.66 min | Time (Mus musculus [23]): 0.4 min | Time (Mus musculus [24]): 0.67 min | Time (Mus musculus [25]): 0.31 min
